The values below come from ChEMBL document CHEMBL4376875, “Synthesis and Biological Evaluation of B-Cell Lymphoma 6 Inhibitors of N-Phenyl-4-pyrimidinamine Derivatives Bearing Potent Activities against Tumor Growth” (J Med Chem, 2020).

Assay [1] relates to SUD4. The assay is described as follows: Induction of apoptosis in human SUDHL4 cells assessed as early apoptotic cells at 1.25 uM incubated for 48 hrs by annexin V-FITC and propidium iodide staining based flow cytometry analysis (reference value: 2.62%). The format is functional. On the technique in general: A flow cytometer gives signals particle by particle.
Assay [2] in a line: Cytotoxicity against HAF cells assessed as reduction in cell viability incubated for 72 hrs by CCK8 assay. To be noted: Homo sapiens. (Formazan colour is commonly taken as a measure of viable cells.)
Assay [3] deals with SUD4. The assay is described as follows: Induction of apoptosis in human SUDHL4 cells assessed as early apoptotic cells at 2.5 uM incubated for 48 hrs by annexin V-FITC and propidium iodide staining based flow cytometry analysis (reference value: 2.62%). The format is functional.
Assay [4] deals with Farage. The assay is described as follows: Antiproliferative activity against human Farage cells transfected with empty vector lentivirus assessed as reduction in cell viability at 10 to 80 uM incubated for 72 hrs by CCK8 assay. The format is functional, cell-based. In outline:
(§1)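 Lentivirus made by transfection; supernatant collected at 48 h and 72 h. DLBCL cells infected with virus plus 8 μg/mL polybrene for 48 h, then selected in RPMI 1640 with 2 μg/mL puromycin. Transduced cells seeded at 2 × 10⁴ cells/well and exposed to compound for 72 h. CCK8 added, 1-2 h at 37 °C, absorbance read at 450 nm. Run in triplicate.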

Assay [5] has as its system Farage. The assay is described as follows: Antiproliferative activity against human Farage cells transfected with lentivirus expressing BCL6 shRNA assessed as reduction in cell viability at 10 to 80 uM incubated for 72 hrs by CCK8 assay. The format is functional, cell-based.
The next assay relates to L02. The assay is described as follows: Cytotoxicity against human LO2 cells assessed as reduction in cell viability incubated for 72 hrs by CCK8 assay. To be noted: L02, 72 h.
In a further assay the test system is PNT1A. The assay is described as follows: Cytotoxicity against human PNT1A cells assessed as reduction in cell viability incubated for 72 hrs by CCK8 assay.
The species named for assay [6] is Mus musculus. To be noted: C57BL/6, 50 mg/kg.
In assay [7] the test system is SUD4. The assay is described as follows: Antiproliferative activity against human SUDHL4 cells assessed as reduction in cell viability incubated for 72 hrs by CCK8 assay. To be noted: SU-DHL-4, 72 h.
In another assay the test system is NCM460. The assay is described as follows: Cytotoxicity against human NCM460 cells assessed as reduction in cell viability incubated for 72 hrs by CCK8 assay. To be noted: NCM460, 72 h.
In assay [8] the test system is SUD4. The assay is described as follows: Antiproliferative activity against human SUDHL4 cells assessed as living cells and S phase cells at 0.625 uM incubated for 48 hrs by Edu based flow cytometry analysis (reference value: 48.3%).
Another assay has as its system OCI-Ly7. The assay is described as follows: Antiproliferative activity against human OCI-LY7 cells assessed as reduction in cell viability incubated for 72 hrs by CCK8 assay. To be noted: OCI-Ly7, 72 h.
For assay [9], the system named is SUD4. The assay is described as follows: Induction of apoptosis in human SUDHL4 cells assessed as late apoptotic cells at 2.5 uM incubated for 48 hrs by annexin V-FITC and propidium iodide staining based flow cytometry analysis (reference value: 1.39%). The format is functional.
Assay [10] has as its system Mus musculus. The assay is described as follows: In vivo inhibition of GC formation in NP-CGG immunized C57BL/6 mouse assessed as splenic GC B cells (GL7+FAS+B220+) at 50 mg/kg/day, ip for 12 days starting from 2 days after NP-CGG addition by flow cytometry (reference value: 1.97%). The format is functional. Also noted: scale not given: the % may be the effect or the level left.

Assay [11] concerns SUD4. The assay is described as follows: Antiproliferative activity against human SUDHL4 cells assessed as living cells and S phase cells at 2.5 uM incubated for 48 hrs by Edu based flow cytometry analysis (reference value: 48.3%).
A further assay relates to DOHH-2. The assay is described as follows: Antiproliferative activity against human DOHH2 cells assessed as reduction in cell viability incubated for 72 hrs by CCK8 assay. To be noted: DOHH-2, 72 h.
The test system of assay [12] is Toledo. The assay is described as follows: Antiproliferative activity against BCL6-negative human Toledo cells assessed as reduction in cell viability incubated for 72 hrs by CCK8 assay.
Assay [13] relates to SUD4. The assay is described as follows: Antiproliferative activity against human SUDHL4 cells assessed as living cells and S phase cells at 1.25 uM incubated for 48 hrs by Edu based flow cytometry analysis (reference value: 48.3%).
In assay [14] the test system is SUD4. The assay is described as follows: Induction of apoptosis in human SUDHL4 cells assessed as early apoptotic cells at 0.625 uM incubated for 48 hrs by annexin V-FITC and propidium iodide staining based flow cytometry analysis (reference value: 2.62%). The format is functional.
The test system of assay [15] is Farage. The assay is described as follows: Antiproliferative activity against human Farage cells assessed as reduction in cell viability incubated for 72 hrs by CCK8 assay.
Assay [16] deals with SUD4. The assay is described as follows: Induction of apoptosis in human SUDHL4 cells assessed as late apoptotic cells at 1.25 uM incubated for 48 hrs by annexin V-FITC and propidium iodide staining based flow cytometry analysis (reference value: 1.39%). The format is functional.
The subject of assay [17] is Toledo. The assay is described as follows: Antiproliferative activity against human Toledo cells transfected with lentivirus overexpressing BCL6 assessed as reduction in cell viability up to 20 uM incubated for 72 hrs by CCK8 assay. The format is functional, cell-based. The method, boiled down: as §1
Assay [18] deals with SUD4. The assay is described as follows: Induction of apoptosis in human SUDHL4 cells assessed as late apoptotic cells at 0.625 uM incubated for 48 hrs by annexin V-FITC and propidium iodide staining based flow cytometry analysis (reference value: 1.39%). The format is functional.
In assay [19] the test system is Toledo. The assay is described as follows: Antiproliferative activity against human Toledo cells transfected with empty vector lentivirus assessed as reduction in cell viability up to 20 uM incubated for 72 hrs by CCK8 assay. The format is functional, cell-based. In outline:
as §1

Assay [20] concerns the target B-cell lymphoma 6 protein (Homo sapiens, UniProt P41182, C67R/C84N/C8Q). The assay is described as follows: Inhibition of recombinant human C-terminal GST-tagged BCL6 BTB domain C8Q/C67R/C84N triple mutant expressed in Escherichia coli BL21 (DE3) cells assessed as reduction in SMRT/BTB domain interaction incubated for 1 hr by HTRF assay. On the technique in general: Time-resolved FRET reads energy transfer from a long-lived donor to a nearby acceptor.

The target of assay [21] is B-cell lymphoma 6 protein (Homo sapiens, UniProt P41182). The assay is described as follows: Binding affinity to lateral groove of BCL6 BTB domain (unknown origin). The method, boiled down: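 GST-tagged BCL6 protein was expressed in E. coli BL21(DE3), purified on glutathione Sepharose, dialysed into PBS and used for biolayer interferometry. GST biosensors were hydrated 10 min in kinetics buffer (1× PBS, 0.02% Tween 20), given a 60 s baseline, then loaded with BCL6-GST at 50 ng/mL for 300-600 s. After a second 60 s baseline, sensors were dipped into serially diluted compound.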

The term IC50 denotes the concentration that inhibits the measured activity by half. For orientation: Kd means the free concentration of one partner at which half of the binding sites on the other are occupied at equilibrium, for simple one-to-one binding.

Calls of active or inactive are those of the source. No cut-off for these calls is given here.

Regarding `O=C(O)CCN1C(=O)/C(=C2/C(=O)Nc3ccc(Cl)cc32)SC1=S`, the Activity worked out at 2.62% in the assay on SUD4 [1]; 3.19% in the assay on SUD4 [3]; 48.5% in the assay on SUD4 [8]; 1.96% in the assay on SUD4 [9]; 0.73% with Mus musculus [10]; 47.4% with SUD4 [11]. Also, the Activity in the assay on SUD4 [13] worked out at 45.1%; with SUD4 [14], 2.86%; in the assay with SUD4 [16], 1.73%; with SUD4 [18], 1.81%. Moreover, the IC50 in [2] was above 100 µM; in the assay with L02, above 100 µM; in the assay with PNT1A, above 100 µM; in the assay with SUD4 [7], 51.3 µM; with NCM460 it was above 100 µM; in the assay with OCI-Ly7, 39 µM. Also, the IC50 is 35.1 µM with DOHH-2, 65.3 µM with Toledo [12] and 33.9 µM in the assay on Farage [15]. Also, the result in the assay on Farage [4], in the assay on Farage [5] and in the assay on Toledo [17] was Active. Also, in the assay listed under Mus musculus [6], the inhibition entry is “Active”.

`O=C1Cc2cc(Nc3nc(NCc4cccnc4)ncc3Cl)ccc2N1`: the Activity in the assay on SUD4 [1] is on record as 3.43%; in the assay on SUD4 [3], 3.15%; in the assay on SUD4 [8], 43.4%; in the assay on SUD4 [9] it was 1.74%; in the assay with SUD4 [11], 41.2%; with SUD4 [13] it was 41.6%. Besides, the Activity in the assay with SUD4 [14] was 3.11%; with SUD4 [16], 1.97%; with SUD4 [18], 1.89%. In addition, the IC50 was above 100 µM in assay [2]; above 100 µM with L02; above 100 µM in the assay on PNT1A; 24.3 µM with SUD4 [7]; above 100 µM in the assay on NCM460; 33.9 µM with OCI-Ly7. Besides, the IC50 worked out at 47.6 µM in the assay on DOHH-2, 39.5 µM in the assay with Toledo [12] and 33.5 µM with Farage [15]. The result with Farage [4], with Farage [5], with Toledo [19] and in the assay with Toledo [17] was Active.

With `CCCCNc1ncc(F)c(Nc2ccc(OC)c(Cl)c2)n1`, the IC50 in [20] is above 10 µM.

In the case of `O=C(O)CC(C(=O)O)N1C(=O)/C(=C2/C(=O)Nc3ccc(Br)cc32)SC1=S` (stereo not drawn), the Kd in assay [21] was determined as 138 µM.

As for `COc1cc(Nc2nc(N3C[C@@H](C)N[C@@H](C)C3)ncc2F)ccc1NC(=O)c1ccc(Br)s1`, the IC50 in assay [20] is above 10 µM.

As to `COc1ccc(Nc2nc(N3C[C@@H](C)N[C@@H](C)C3)ncc2F)cc1NC(=O)c1ccc(Br)s1`, the IC50 in assay [20] is above 20 µM.

As for `COc1cc(Nc2nc(N3C[C@@H](C)N[C@@H](C)C3)ncc2F)ccc1NC(=O)c1ccc(Br)o1`, the concentration for half-maximal inhibition (IC50) in assay [20] was above 10 µM.

For `COc1ccc(Nc2nc(N(CC(C)C)CC(C)C)ncc2F)cc1Cl`, in assay [20], the IC50 was above 10 µM.

`COc1ccc(Nc2nc(N3C[C@@H](C)N[C@@H](C)C3)ncc2F)cc1NC(=O)c1ccc(Br)o1`: the IC50 in assay [20] is above 20 µM.

Consider `COc1ccc(Nc2nc(N3C[C@H](C)C[C@H](C)C3)ncc2F)cc1Cl`, for which, in assay [20], the IC50 is above 10 µM.
